Measured values as given in paper PMC2753677 (Biochemistry, 2009).
“Also recorded” adds a separate entry of the source.

Assays:
[1] = target: FKBP12 (Homo sapiens, UniProt P62942); experiment: PPIase inhibition, FKBP12; type: biochemical
[2] = target: T1, CypA (Homo sapiens, UniProt P62937); experiment: isothermal titration calorimetry; type: binding
[3] = system: CypB-induced chemotaxis of mouse CD4+ T cells; experiment: Boyden chamber chemotaxis assay, CypB-induced; type: cell-based; conditions: 2 μM compound, 200 ng/ml CypB, activated mouse CD4+ T cells, 50 min
Outline: (§1)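 Mouse spleen cells (3×10^6/well) stimulated overnight with ConA 10 μg/ml in Click's medium + 5% FCS, 37°C, 5% CO2; CD4+ T cells isolated by MACS negative depletion. 104 cells placed in upper wells of 48-well Boyden chamber (5-μm polycarbonate membrane). Lower wells: RPMI-1640 + 1% BSA with recombinant human CypA or recombinant CypB. Test compound added to top and bottom wells. 50 min, 37°C. Membrane Wright-Giemsa stained; chemotactic index = migrated cells/mean medium-alone.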

[4] = target: mouse (His)6-CypC (Mus musculus, UniProt P30412); experiment: protease-free PPIase assay, CypC; type: biochemical
[5] = system: CypA-induced chemotaxis of mouse CD4+ T cells; experiment: Boyden chamber chemotaxis assay, CypA-induced; type: cell-based; conditions: 2 μM compound, 100 ng/ml CypA, activated mouse CD4+ T cells, 50 min
Outline: as §1

[6] = target: Par14 (Homo sapiens, UniProt Q9Y237); experiment: PPIase inhibition, Par14; type: biochemical
[7] = target: Human CypB (Homo sapiens, UniProt P23284); experiment: protease-free PPIase assay, CypB; type: biochemical; conditions: up to a concentration of 30 μM
[8] = system: RANTES-induced migration of mouse CD4+ T cells; experiment: Boyden chamber chemotaxis assay, RANTES-induced; type: cell-based; conditions: 1 ng/ml mouse RANTES, activated mouse CD4+ T cells (data not shown)
[9] = ITC control titration of CsA with compound 1; type: binding; conditions: syringe 1, cell CsA; n.s. = no signal of heat formation
[10] = target: T1, CypA; experiment: protease-free PPIase assay, CypA; type: biochemical; conditions: 35 mM HEPES pH 7.8, 283 K, Suc-Ala-Ala-Pro-Phe-pNA 60 μM

T1 sequence (P62937 whole entry): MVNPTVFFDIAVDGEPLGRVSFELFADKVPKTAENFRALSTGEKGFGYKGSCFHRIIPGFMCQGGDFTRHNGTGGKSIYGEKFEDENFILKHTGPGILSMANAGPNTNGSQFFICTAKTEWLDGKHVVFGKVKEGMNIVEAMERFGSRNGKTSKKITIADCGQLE
mouse (His)6-CypC, sequence (P30412 whole entry): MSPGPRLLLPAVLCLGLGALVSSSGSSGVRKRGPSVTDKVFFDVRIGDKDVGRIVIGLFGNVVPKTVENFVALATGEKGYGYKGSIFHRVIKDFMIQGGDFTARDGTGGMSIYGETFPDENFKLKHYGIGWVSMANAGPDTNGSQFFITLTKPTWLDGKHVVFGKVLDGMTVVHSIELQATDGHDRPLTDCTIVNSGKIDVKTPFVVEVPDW
FKBP12, sequence (P62942 whole entry, species assumed): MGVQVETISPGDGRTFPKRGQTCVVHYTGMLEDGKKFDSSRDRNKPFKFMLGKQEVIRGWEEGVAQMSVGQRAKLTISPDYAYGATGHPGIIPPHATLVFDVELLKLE
Par14, sequence (Q9Y237 whole entry): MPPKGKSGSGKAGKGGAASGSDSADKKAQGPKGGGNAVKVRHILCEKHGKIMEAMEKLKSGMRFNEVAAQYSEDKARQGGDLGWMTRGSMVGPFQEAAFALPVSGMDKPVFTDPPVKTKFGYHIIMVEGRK
Human CypB, sequence (P23284 34-216): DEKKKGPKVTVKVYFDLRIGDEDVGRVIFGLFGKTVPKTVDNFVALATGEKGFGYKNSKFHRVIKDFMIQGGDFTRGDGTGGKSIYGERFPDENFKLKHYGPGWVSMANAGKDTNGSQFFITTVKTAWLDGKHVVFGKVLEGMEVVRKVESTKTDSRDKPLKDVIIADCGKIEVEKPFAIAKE

**Q.** For `O=C(c1cc(-c2cc(F)cc([N+](=O)[O-])c2O)cc([N+](=O)[O-])c1O)C1CCc2ccccc21` (stereo not shown) [Compound 1], which Ki [1] is on record?
**A.** 38 ± 8 µM

**Q.** What about the “association constant KA” value ([2]; competition ITC approach, calculated by eq. 2, 293 K) of the same molecule?
**A.** 44000 M⁻¹

**Q.** What about the “binding enthalpy ΔH” value ([2]; competition ITC approach, calculated by eq. 3, 293 K) of the same molecule?
**A.** -2.8 kcal/mol

**Q.** And the Kd ([2]; read-out: dissociation constant KD, ITC probe of CsA/compound 1 competition)?
**A.** 22.6 µM

**Q.** And the “effect on CypB-induced chemotaxis” value [3]?
**A.** barely impacted; also recorded: not influenced

**Q.** And the Ki ([4]; CypC, 35 mM HEPES pH 7.8, 283 K, Suc-Ala-Ala-Pro-Phe-pNA 60 μM)?
**A.** > 100 µM

**Q.** And the “response of PPIase activity of CypC” value ([4]; up to a concentration of 30 μM)?
**A.** did not respond

**Q.** What about the “inhibition of CypA-induced chemotaxis” value [5] of the same molecule?
**A.** almost completely; also recorded: specifically inhibited

**Q.** What about the “influence on Par14” value [6] of the same molecule?
**A.** does not influence

**Q.** What about the “response of PPIase activity of CypB” value [7] of the same molecule?
**A.** did not respond

**Q.** What about the “effect on RANTES-induced cell migration” value [8] of the same molecule?
**A.** not impacted

**Q.** What about the KA [9] of the same molecule?
**A.** n.s.

**Q.** For [O-(CF-NH(CH2)2NHC(O)CH2-)D-Ser]^8CsA, which Ki [10] is on record?
**A.** 0.0024 ± 0.0003 µM
